Laboratory results published in ChEMBL document CHEMBL1909578, “New diarylureas and diarylamides containing 1,3,4-triarylpyrazole scaffold: Synthesis, antiproliferative evaluation against melanoma cell lines, ERK kinase inhibition, and molecular docking studies” (Eur J Med Chem, 2011).

Assays:
[1] = Antiproliferative activity against human A375P cells after 48 hrs by MTT assay; format: functional, cell-based
How it was run: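 A375P cells grown in DMEM with 10% FBS and 1% penicillin/streptomycin at 37 °C, 5% CO2. Cells detached with 0.05% trypsin-0.02% EDTA, seeded at 5×10^3 cells/well, and left 24 h. Then exposed for 48 h to 12-point 3-fold serial dilutions. Viability read by MTT reduction, absorbance at 590 nm. IC50 derived from the concentration-response curve.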

MDA-MB-435 = experiment: Antiproliferative activity against human MDA-MB-435 cells after 48 hrs by SRB assay; format: functional, cell-based; settings: MDA-MB-435, 48 h
How it was run: (§1)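 NCI melanoma panel grown in RPMI 1640 with 5% FBS and 2 mM glutamine. Seeded at 5000–40,000 cells/well, then 24 h before dosing, with time-zero plates fixed. Five concentrations (10-fold or 1/2-log dilutions from DMSO stock) for 48 h. Cells TCA-fixed, stained with 0.4% SRB, read at 515 nm. IC50 is 50% reduction in net protein increase, from (Ti−Tz)/(C−Tz).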

M14 = experiment: Antiproliferative activity against human M14 cells after 48 hrs by SRB assay; format: functional, cell-based; settings: M14, 48 h; how it was run: as §1
[2] = target: Mitogen-activated protein kinase; ERK1/ERK2 (Homo sapiens) (UniProt P27361+P28482); experiment: Inhibition of ERK1/2 phosphorylation in human A375P cells after 24 hrs by immunoblotting; format: cell-based
How it was run: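 A375P melanoma cells treated with 1, 3 and 10 μM compound for 24 h. Lysed in RIPA buffer, sonicated, centrifuged, and protein quantified by DC assay. Lysates run on SDS-PAGE and immunoblotted for phospho-ERK1/2, with β-actin as loading reference.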

UACC-257 = experiment: Antiproliferative activity against human UACC257 cells after 48 hrs by SRB assay; format: functional, cell-based; settings: UACC-257, 48 h; how it was run: as §1
UACC-62 = experiment: Antiproliferative activity against human UACC62 cells after 48 hrs by SRB assay; format: functional, cell-based; settings: UACC-62, 48 h; how it was run: as §1
LOX IMVI = experiment: Antiproliferative activity against human LOXIMVI cells after 48 hrs by SRB assay; format: functional, cell-based; how it was run: as §1
SK-MEL-28 = experiment: Antiproliferative activity against human SK-MEL-28 cells after 48 hrs by SRB assay; format: functional, cell-based; settings: SK-MEL-28, 48 h; how it was run: as §1
SK-MEL-2 = experiment: Antiproliferative activity against human SK-MEL-2 cells after 48 hrs by SRB assay; format: functional, cell-based; settings: SK-MEL-2, 48 h; how it was run: as §1
SK-MEL-5 = experiment: Antiproliferative activity against human SK-MEL-5 cells after 48 hrs by SRB assay; format: functional, cell-based; settings: SK-MEL-5, 48 h; how it was run: as §1

Chain of Mitogen-activated protein kinase; ERK1/ERK2 (Homo sapiens) (P27361 whole entry, looked up): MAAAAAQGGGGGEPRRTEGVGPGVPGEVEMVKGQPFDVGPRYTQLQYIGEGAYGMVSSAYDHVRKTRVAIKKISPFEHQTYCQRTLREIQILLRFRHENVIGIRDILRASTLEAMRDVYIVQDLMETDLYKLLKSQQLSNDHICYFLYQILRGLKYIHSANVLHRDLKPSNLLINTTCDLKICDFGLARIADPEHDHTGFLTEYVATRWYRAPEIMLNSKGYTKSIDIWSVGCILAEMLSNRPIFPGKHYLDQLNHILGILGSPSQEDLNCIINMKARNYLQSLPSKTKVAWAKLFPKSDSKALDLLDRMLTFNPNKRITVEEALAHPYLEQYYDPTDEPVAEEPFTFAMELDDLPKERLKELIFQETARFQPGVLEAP
Chain of Mitogen-activated protein kinase; ERK1/ERK2 (Homo sapiens) (P28482 whole entry, looked up): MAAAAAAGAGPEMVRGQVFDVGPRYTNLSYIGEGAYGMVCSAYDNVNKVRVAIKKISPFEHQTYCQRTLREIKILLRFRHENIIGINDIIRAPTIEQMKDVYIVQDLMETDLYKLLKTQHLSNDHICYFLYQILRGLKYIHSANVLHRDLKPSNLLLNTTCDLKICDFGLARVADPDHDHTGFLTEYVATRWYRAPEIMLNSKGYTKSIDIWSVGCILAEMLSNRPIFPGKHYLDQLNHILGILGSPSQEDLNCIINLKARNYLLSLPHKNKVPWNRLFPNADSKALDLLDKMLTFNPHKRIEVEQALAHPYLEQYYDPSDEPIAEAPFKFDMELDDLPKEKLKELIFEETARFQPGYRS

SMILES	IC50 [1] [nM]	IC50 (MDA-MB-435) [nM]	IC50 (M14) [nM]	inhibition [2]	IC50 (UACC-257) [nM]	IC50 (UACC-62) [nM]	IC50 (LOX IMVI) [nM]	IC50 (SK-MEL-28) [nM]	IC50 (SK-MEL-2) [nM]	IC50 (SK-MEL-5) [nM]
O=C(Nc1ccc(-n2cc(-c3ccncc3)c(-c3ccc(Cl)c(O)c3)n2)cc1)c1ccc(Cl)c(Cl)c1	6700	2730	2350	Dose-dependent effect	4740	3220	1450	2940	4050	1150
O=C(Nc1ccc(-n2cc(-c3ccncc3)c(-c3ccc(Cl)c(O)c3)n2)cc1)c1cc(C(F)(F)F)cc(C(F)(F)F)c1	> 20000	4110	6340		8940	14400	2540	4880	6600	1550
COc1cc(-c2nn(-c3ccc(NC(=O)Nc4cc(C(F)(F)F)cc(C(F)(F)F)c4)cc3)cc2-c2ccncc2)ccc1Cl	11800	1880	1990		2300	1550	1630	1930	1700	1530
COc1cc(-c2nn(-c3ccc(NC(=O)c4ccc(Cl)c(Cl)c4)cc3)cc2-c2ccncc2)ccc1Cl	13000	7130	22400		> 100000	6340	2760	40300	5740	1650
O=C(Nc1ccc(-n2cc(-c3ccncc3)c(-c3ccc(Cl)c(O)c3)n2)cc1)Nc1cc(C(F)(F)F)cc(C(F)(F)F)c1	> 20000	1770	1760		2010	2230	1630	2010	1800	1670
COc1cc(-c2nn(-c3ccc(NC(=O)c4ccc(Cl)c(C(F)(F)F)c4)cc3)cc2-c2ccncc2)ccc1Cl	9800	2520	1920		5830	2180	1560	2800	3150	1590
COc1cc(-c2nn(-c3ccc(NC(=O)Nc4ccc(Cl)c(Cl)c4)cc3)cc2-c2ccncc2)ccc1Cl	> 20000	2870	2560		3170	3350	1980	3940	3440	2840
CNC(=O)c1cc(Oc2ccc(NC(=O)Nc3ccc(Cl)c(C(F)(F)F)c3)cc2)ccn1 [SORAFENIB]	11500									
O=C(Nc1ccc(-n2cc(-c3ccncc3)c(-c3ccc(Cl)c(O)c3)n2)cc1)Nc1ccc(Cl)c(C(F)(F)F)c1	14900	1320	1430		1510	1700	1440	1630	1700	1530
O=C(Nc1ccc(-n2cc(-c3ccncc3)c(-c3ccc(Cl)c(O)c3)n2)cc1)Nc1cccc(Cl)c1Cl	16800									
COc1cc(-c2nn(-c3ccc(NC(=O)c4cc(Cl)cc(Cl)c4)cc3)cc2-c2ccncc2)ccc1Cl	> 20000	> 100000	7390		> 100000	4580	3090	> 100000	> 100000	12000
COc1cc(-c2nn(-c3ccc(NC(=O)Nc4cccc(Cl)c4Cl)cc3)cc2-c2ccncc2)ccc1Cl	> 20000									
COc1cc(-c2nn(-c3ccc(NC(=O)Nc4ccc(Cl)c(C(F)(F)F)c4)cc3)cc2-c2ccncc2)ccc1Cl	14000	1600	1740		1640	1770	1430	1880	1630	1570
O=C(Nc1ccc(-n2cc(-c3ccncc3)c(-c3ccc(Cl)c(O)c3)n2)cc1)c1cc(Cl)cc(Cl)c1	6800	3780	1510		5700	2730	1190	2750	6910	1400
COc1cc(-c2nn(-c3ccc(NC(=O)c4cc(C(F)(F)F)cc(C(F)(F)F)c4)cc3)cc2-c2ccncc2)ccc1Cl	> 20000									
O=C(Nc1ccc(-n2cc(-c3ccncc3)c(-c3ccc(Cl)c(O)c3)n2)cc1)Nc1ccc(Cl)c(Cl)c1	13500									
O=C(Nc1ccc(-n2cc(-c3ccncc3)c(-c3ccc(Cl)c(O)c3)n2)cc1)c1ccc(Cl)c(C(F)(F)F)c1	6800	1200	840		2550	2030	360	1080	1580	1070
